Screening data: PubChem, several laboratories
Insulin prom inh: TRM-6 insulin promoter activity inhibition; AID 1273; TRM-6 cells (human fetal islet line), insulin promoter-eGFP reporter, imaging; reporter expression induced with tamoxifen; actives 0.9% (n = 130,000); inhibition, % at 2 µM;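 active means inhibition above the mean plus 3 SD, with well images judged a real hit on visual review, cut at about 60% in these data, passing the limit was not always enough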
NPY-Y2 antag: NPY-Y2 (human) receptor antagonism; P49146; AID 793; NPY-Y2 expressing cells, antagonist mode; actives 0.99% (n = 140,000); inhibition, % at 2.7 µM; in the data active means inhibition above about 17%;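 further: 0% = vehicle with agonist challenge and 100% = reference antagonist with challenge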
Target sequence (P49146 whole entry, looked up): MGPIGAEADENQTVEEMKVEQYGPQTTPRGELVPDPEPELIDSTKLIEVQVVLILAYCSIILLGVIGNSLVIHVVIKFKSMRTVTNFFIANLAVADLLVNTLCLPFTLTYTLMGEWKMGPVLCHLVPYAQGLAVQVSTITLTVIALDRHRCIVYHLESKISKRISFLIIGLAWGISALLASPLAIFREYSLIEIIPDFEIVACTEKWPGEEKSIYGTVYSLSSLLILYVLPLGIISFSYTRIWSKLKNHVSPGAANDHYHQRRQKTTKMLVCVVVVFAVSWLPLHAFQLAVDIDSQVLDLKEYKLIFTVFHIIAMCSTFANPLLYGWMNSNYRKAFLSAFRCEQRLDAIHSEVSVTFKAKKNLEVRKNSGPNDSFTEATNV
NPY Y1 blocker: NPY-Y1 (human) receptor antagonism | P25929 | HEK293-CNG Y1 cells, membrane potential fluorescence; NPY at EC95, then isoproterenol | inhibition, % at 3.6 µM | actives 1% (n = 200,000) | AID 1040;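 active means inhibition above the campaign mean inhibition of all tested compounds plus 3 SD, cut at about 20% in these data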;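 further: 0% = DMSO wells given NPY plus isoproterenol and 100% = isoproterenol alone without NPY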
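Material: HEK293 Y1/CNG channel cell line | Also added: NPY (25 nM), isoproterenol (1 µM), Ro 20-1724 (25 µM) | Compound: One concentration, 3.6 µM, in 0.4% DMSO | Schedule: 3 h dye uptake, 1 h room-temperature compound, 45 min post-isoproterenol | Signal: Membrane-potential fluorescent dye readout | Read-out: % inhibition of NPY effect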
NPY2 pot ag: potentiates or activates human NPY-Y2 receptor | P49146 | activation, % at 3.6 µM | cells expressing NPY-Y2, potentiator/agonist read-out | AID 1359 | actives 0.45% (n = 220,000); in the data active means activation above about 27%;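 further: cells stimulated with NPY near EC25 plus isoproterenol at EC100; 0% = vehicle plus submaximal agonist and 100% = vehicle plus saturating agonist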
NPY1 pot ag: potentiators or agonists of human neuropeptide Y receptor Y1. NPY-Y1 expressing cells, potentiator/agonist activation. activation, % at 3.6 µM. actives 0.37% (n = 220,000). AID 1304; in the data active means activation above about 33%, passing the limit was not always enough;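 further: cells stimulated with NPY at EC10 then isoproterenol at EC100; 0% = low agonist plus stimulus and 100% = saturating agonist plus stimulus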
RAM inhibit: blocks the yeast RAM network; actives 1.8% (n = 190,000); S. cerevisiae dse1pr::URA3 reporter, 5-FOA growth OD615, 2 d; analog-sensitive cbk1-as2 kinase mutant strain; inhibition, % at 50 µM; AID 868;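 active means inhibition above a set limit, 3 SD over mean compound inhibition, cut at about 8.4% in these data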;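 further: 0% = DMSO-only wells with no growth and 100% = 10 µM 1-NA-PP1 full growth; inhibition rescues growth on 5-FOA so higher OD means more RAM inhibition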
The depositor's hits bear a star; . = no result shown. Sampled rows, rich in hits. Any-hit rate of the full collection: about 3.8%.

SMILES | Insulin prom inh | NPY-Y2 antag | NPY Y1 blocker | NPY2 pot ag | NPY1 pot ag | RAM inhibit
COC(=O)c1c(N2C(=O)Nc3ccccc3N2O)sc2c1CCCC2 | 69* | 5 | -2 | 20 | 17 | 0
O=C(c1ccc(Br)cc1)c1cc([N+](=O)[O-])ccc1N1CCCCC1 | -90 | 17* | 38* | -11 | -6 | 5
O=C(COC(=O)c1c2c(nc3ccccc13)CCCC2)Nc1ccc2c(c1)OCO2 | . | 17* | 20* | -8 | -2 | 0
O=S(=O)(Nc1ccc(S(=O)(=O)Nc2ccccc2)cc1)c1ccccc1 | 3 | 1 | 1 | -11 | 5 | 1
CCOc1ccc2nc(SCC(=O)c3cccs3)sc2c1 | -152 | 3 | 12 | -15 | -49 | 1
O=C(COC(=O)CC12CC3CC(CC(C3)C1)C2)Nc1ncc(Cl)cc1Cl | 100* | 3 | 13 | -17 | -27 | 8
CCOCCn1c(=NC(=O)c2cc3ccccc3oc2=O)sc2cc(S(N)(=O)=O)ccc21 | -20 | 7 | -9 | -4 | -2 | 8.9*
COc1ccc(C(=O)/C=C/c2ccc(F)cc2)c(OC(=O)c2ccc([N+](=O)[O-])cc2)c1 | 17 | 3 | -1 | -22 | -4 | 2
O=C(CSCc1cccc(Cl)c1)NCc1ccc2c(c1)OCO2 | -33 | 10 | 11 | -21 | -21 | -1
COc1ccccc1C(CNC(=O)c1ccc(S(=O)(=O)NCc2ccco2)cc1)N(C)C (centres undefined) | -58 | 4 | 7 | 3 | 5 | 0
Cc1ccc(CN(CC(=O)NC2CCCC2)C(=O)CSc2nnc(COc3ccccc3)o2)cc1 | 10 | -1 | 0 | -2 | 5 | 8.7*
O=C1NCCN(Cc2ccc(Cl)c(F)c2)C1CC(=O)N1CCCCO1 (centres undefined) | -5 | . | 0 | 0 | -7 | 1
c1cc2c3c(cccc3c1)C(N1CCCCCC1)=N2 | 63 | 8 | 4 | 4 | 3 | 1
O=c1nc2n(c3cc(Cl)c(S(=O)(=O)N4CCOCC4)cc13)CCCCC2 | . | 1 | -4 | 9 | -9 | 0
C=CCc1c(C)[nH]c(=O)[nH]c1=O | 78* | . | 9 | -13 | -2 | 0
COc1ccc(CCN(Cc2cccs2)S(=O)(=O)c2ccc(-n3cnnn3)cc2)cc1OC | . | -1 | -4 | -4 | 6 | 4
COc1ccc(Cl)cc1/C=C(\C#N)C(N)=O | 21 | . | -5 | -2 | 9 | 0
COc1ccc(C)cc1NC(=S)NNC(=O)c1c(Br)cnn1C | . | . | -6 | -14 | 3 | 2
O=C(NCC1CCCO1)c1ccccn1 (centres undefined) | 75* | -3 | -8 | 11 | -3 | 1
Cn1c(=O)cc(SCC(=O)N2CCN(c3ccccc3)CC2)c2ccccc21 | 85* | 7 | 0 | -19 | -47 | 0
S=C(NCCN1CCOCC1)NC1CCCC1 | . | . | 2 | -14 | 6 | -1
COc1ccc(S(=O)(=O)c2nnn(-c3ccccc3Cl)c2N)cc1 | 73* | . | 0 | 10 | 13 | 0
COc1ccc(N2CCN(C(=O)CCNS(=O)(=O)c3ccccc3)CC2)cc1 | . | . | 2 | -5 | 10 | 0
CCCN(CCC)C(=O)CC(c1ccccc1)c1ccc(C)cc1O (centres undefined) | -31 | 4 | 2 | -4 | -21 | 0
CCOC(=O)CSc1nc2ccc(N)cc2s1 | 48 | 2 | -8 | 34* | 56* | 2
SMILES | Insulin prom inh | NPY-Y2 antag | NPY Y1 blocker | NPY2 pot ag | NPY1 pot ag | RAM inhibit
CCc1ccc(NC(=O)C(NS(=O)(=O)c2cccc3nsnc23)c2ccccc2)cc1 (centres undefined) | -11 | 4 | -5 | 10 | 6 | 9.1*
CCOc1ccc2nc(SCC(=O)N3CCCc4ccccc43)sc2c1 | 3 | 6 | 10 | -11 | -42 | 10.0*
CCCc1cc(C(N)=O)c(NC(=O)c2cc(C)on2)s1 | -81 | -1 | -5 | 1 | 11 | 2
CCOc1nc(NC(=O)NS(=O)(=O)Oc2cccc(Cl)c2)nc(-c2ccccc2)n1 | 78* | 0 | -2 | -6 | 3 | 1
Cc1nc2c3ccccc3nc(NNC(=O)CCC(=O)NCCC(C)C)n2n1 | -23 | 1 | 2 | 12 | -39 | 9.2*
CN(C)S(=O)(=O)Oc1cccc(C(=O)Nc2ccc(Cl)c(Cl)c2)c1 | 15 | 3 | -7 | -16 | -28 | 9.9*
COc1ccc(N(CC(=O)NC2CCCC2)C(=O)Cn2nnc(-c3ccc(F)cc3)n2)cc1OC | -38 | 3 | 0 | -4 | 4 | 9.3*
Cc1ccc(C)c(NC(=O)c2ccc3ccccc3n2)c1 | 63 | 13 | 8 | 0 | -15 | 10*
CCN1C(=O)/C(=C\N(C)C)S/C1=N\S(=O)(=O)c1ccc(C)cc1 | 11 | . | 3 | -2 | 5 | 2
CCOC(=O)Cn1c(=O)oc2cc(S(=O)(=O)Nc3cccc(C)c3)ccc21 | . | -4 | -6 | 43* | 32* | 0
Cc1cccc(OCc2nnc(SCC(=O)OC3CCCCC3)o2)c1 | . | -1 | 4 | 3 | -1 | 10*
O=c1cc(-c2ccccc2)nc(SCc2ccccc2F)[nH]1 | 35 | . | 10 | -12 | -15 | 9.3*
COc1ccc(N(CC(=O)NC2CCCC2)C(=O)Cn2nnc(-c3ccc(C)cc3)n2)cc1OC | . | -1 | 2 | 11 | 1 | 5
CN1CCN(c2ccc([N+](=O)[O-])cc2C(=O)c2ccc(Br)cc2)CC1 | 7 | 9 | 11 | 5 | 22 | 1
O=C(Cn1ccc([N+](=O)[O-])n1)NCc1nc2ccccc2[nH]1 | -59 | . | 5 | 7 | 7 | 0
Cn1nnnc1SCc1nc2ccccc2s1 | 30 | 5 | -2 | 8 | 7 | 1
Cc1ccccc1-n1nnnc1SCC(C)C | . | . | 13 | 6 | 0 | -1
CCOCCCNC(=O)c1ccc(CS(=O)(=O)Cc2ccc(C)cc2)o1 | 0 | 0 | -5 | 3 | 1 | 2
COC(=O)c1n[nH]n(-c2cc(Cl)cc(Cl)c2)c1=O | . | . | . | -34 | -7 | .
Cc1ccnc(NC(=O)Nc2ccc3c(c2)OCO3)c1 | 43 | . | -2 | -3 | 9 | 4
CCOC(=O)N1CCN(C(=O)C2c3cc(OC)c(OC)cc3C(=O)N3CCc4ccccc4C23)CC1 (centres undefined) | 80* | 1 | 3 | -21 | 0 | 0
Cc1cc2c(cc(C(=O)N3CCC(C(=O)N4CCCC4)CC3)n2Cc2c(F)cccc2Cl)o1 | . | 21* | 26* | -13 | -2 | -1
Cc1ccc(S(=O)(=O)NCCC(c2ccc(F)cc2)c2ccco2)cc1 (centres undefined) | -28 | 4 | 0 | 12 | 31 | 11*
CCOC(=O)c1sc(NC(=O)c2cc3n(n2)C(C(F)(F)F)CC(c2ccccc2)N3)c(C(=O)OCC)c1C (centres undefined) | -45 | 3 | 0 | -28 | -30 | 4
CCC(=O)N(Cc1ccco1)c1nc(-c2ccc(OC)cc2)cs1 | 26 | 2 | 8 | -7 | -32 | 10.0*
NC(=O)c1cccn1Cc1ccccc1Cl | . | 6 | 5 | 10 | -2 | 0
O=C(Nc1cccc([N+](=O)[O-])c1)c1ccccc1 | . | . | . | -6 | 5 | .
